Assay outcomes from PubChem BioAssay.
Bfl-1 A1 inh: inhibitors of the anti-apoptotic protein A1, read as caspase activation; MEF A1-2A-BIM cells, Caspase-Glo 3/7 luminescence, 3 h; percent of clofoctol response, vehicle zero; caspase activation, % (test concentration not listed); actives 0.066% (n = 330,000); AID 2462;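 active = over half of replicate activation scores above 10%, or exactly half above 10 with the replicate mean above 10; inconclusive = replicate mean below 10 yet half the replicates above 10; inactive = over half of replicates below 10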
UPR CHOP act: activators of apoptotic arm of unfolded protein response (CHOP). activation, % at 10 µM. AID 449763. CHO-CHOP luciferase reporter, UPR activation, luminescence; percent of tunicamycin response over DMSO baseline. actives 0.34% (n = 330,000);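 active = at 10 µM dose, activation of 40% or more, normalized to positive control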
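System: CHO CHOP reporter cells. Amount: 500 cells per well. Buffer or medium: F12 medium, 10% FBS. Compound dosing: one dose, 10 µM in 0.5% DMSO. Incubation: 6 h compound exposure at 37 °C after overnight seeding. Technique: Steady-Glo luciferase luminescence. Benchmarks: tunicamycin and DMSO controls.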
XBP1 UPR activ: activators of adaptive arm of unfolded protein response (XBP1); CHO-XBP1 luciferase reporter, IRE1-XBP1 UPR activation, luminescence; percent of tunicamycin response, DMSO as zero; activation, % at 20 µM; actives 0.33% (n = 330,000);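 active = versus positive control, 20 µM dose yields 30% or more activation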
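Material: CHO cell line with stable XBP1 luciferase reporter; schedule: 16-18 h cell attachment at 37 °C, then 6 h compound exposure; signal: glow luminescence from Steady-Glo reagent; medium: serum-containing F12 medium, 10% FBS; benchmarks: tunicamycin 10 µg/mL and vehicle-only wells; read-out: percent activation relative to tunicamycin reference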
CHOP inh: blocks CHOP induction under ER stress | CHO-K1 CHOP-promoter luciferase, tunicamycin-induced, 15-18 h | inhibition, % at 10 µM | actives 3.8% (n = 220,000);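 active = compounds that reduced the stress-induced luciferase reporter signal by more than about 70% of percent inhibition, limit read from the data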
UPR CHOP confirm: apoptotic UPR (CHOP) activation, confirmed; shares compounds with UPR CHOP act; CHO-CHOP cells, CHOP-luciferase reporter luminescence; percent of tunicamycin response, DMSO as zero; activation, % at 10 µM; actives 64% (n = 1,000); in the data active = activation above about 33%
Numbers stand for hits; . = inactive; ? = inconclusive; / = not tested or not shown. This excerpt belongs to a sample that is enriched for hits.

SMILES | Bfl-1 A1 inh | UPR CHOP act | XBP1 UPR activ | CHOP inh | UPR CHOP confirm
CCOC(=O)N1CCN(Cc2cc(Cl)c3cccnc3c2O)CC1 | . | 105 | . | 83 | 116
O=c1c2ccccc2nc(SCc2ccccc2Cl)n1Cc1ccccc1 | . | . | . | . | /
CC1CCC(NC(=O)c2ccc(CNc3c(NC4CCCCC4)c(=O)c3=O)cc2)CC1 (configuration not stated) | . | . | . | . | /
CC(C)(C)c1ccc(OCc2ccc(C(=O)N/N=C/c3ccc(O)c(O)c3)cc2)cc1 | . | 41 | . | . | .
O=C(CCl)Nc1cccc(S(=O)(=O)NC2=NCCCCC2)c1 | . | 167 | . | / | 81
COC(=O)c1ccc(-n2c(C)cc(C(=O)CSc3cccc[n+]3[O-])c2C)cc1 | . | . | . | . | /
COc1ccc(-c2nc3ccccc3c(=O)n2O)cc1 | . | . | . | / | /
C=CCN=c1scc(C)n1/N=C/c1ccc(O)c(O)c1 | . | 302 | . | . | 208
CCOC(=O)c1nc(C(=O)NCc2ccc(C)cc2)nc2ccccc12 | . | . | . | / | /
COc1cccc2sc(Nc3nnc(-c4cccs4)o3)nc12 | . | 55 | . | / | 60
CCC(=O)Nc1ccc(Cl)c(NC(=S)NC(C)=O)c1 | . | . | . | . | /
C/C(=N/NC(=O)Nc1ccccc1)c1ccc(C)cc1 | . | . | . | . | /
CCCCn1c(SCC(=O)Nc2nnc(C(C)C)s2)nc2c1c(=O)n(C)c(=O)n2C | . | . | . | . | /
O=C(NNC(=O)c1cccs1)c1ccc(Cl)c(S(=O)(=O)N2CCCC2)c1 | . | . | . | / | /
Fc1ccc(NC(=S)Nc2nccs2)cc1 | . | 75 | . | . | 80
O=c1[nH]c(SCc2cccc(Cl)c2)nc2ccccc12 | . | . | . | . | /
Cc1[nH]c2ccccc2c1/C=N/Nc1nc2ccccc2[nH]1 | . | 87 | . | . | .
COC(=O)C1=C(C(=O)OC)SC2(S1)C(C(=O)OC)=C(C(=O)OC)SC1=C2c2cccc(C)c2NC1(C)C | . | 40 | . | . | .
CC1(C)C(=O)Nc2ccccc2N1C(=O)Cn1ncc(Cl)c(Cl)c1=O | . | 50 | . | . | .
CC(=O)Oc1ccc(OC(C)=O)c(SCCCCCN2CCOCC2)c1 | . | 73 | . | . | 33
CCCOc1ccc(/C=N/NC(=O)CN2CCCCC2)cc1 | . | . | . | / | /
CN1CCN(C(=O)CSc2nc(-c3ccco3)cc(C(F)(F)F)n2)CC1 | . | . | . | . | /
COc1ccc(CN(CC2CCCO2)C(=O)c2cc3ccccc3oc2=O)cc1 (configuration not stated) | . | . | . | . | /
Oc1ccc(/C=N/N2CCCCC2)cc1O | . | 179 | . | / | 38
CCOC(=O)C1=C(C)N=C2SC(C)C(=O)N2C1c1cccc(F)c1 (configuration not stated) | . | . | . | . | /
SMILES | Bfl-1 A1 inh | UPR CHOP act | XBP1 UPR activ | CHOP inh | UPR CHOP confirm
CC(=O)N[C@@H](C)c1nc2ccccc2n1CCNC(=O)[C@H]1CCCN1c1nc(CN2CCCCC2)cs1 | . | . | . | / | /
COc1cccc(N=Cc2c(O)c3ccccc3oc2=O)c1 | . | 101 | 108 | / | 52
O=C(CN1CCN(S(=O)(=O)c2ccc(Cl)cc2)CC1)c1ccc(O)c(O)c1 | . | 71 | . | / | .
O=C(NC1CCCC1)C(c1ccc(F)cc1)N(Cc1ccc(Cl)cc1)C(=O)CCl (configuration not stated) | . | 149 | . | 106 | 70
CSc1nnc(NC(=O)c2nc(S(=O)(=O)Cc3cccc(C)c3)ncc2Cl)s1 | . | 55.1 | . | / | 74.9
Oc1ccc(/C=N/Nc2cc(N3CCCC3)nc(N3CCCC3)n2)cc1O | . | 126 | . | . | 124
Cc1ccc(C(=O)COC(=O)c2nc3nccc(C)n3n2)c(C)c1 | . | . | . | / | /
O=C(/C=C/c1ccc(O)c(O)c1)OCCc1ccccc1 | . | 52 | . | . | 145
